Dynein cargo inh – blocks dynein driven cargo transport along microtubules. 3617.4 mouse cells, GR-EGFP nuclear translocation imaging; test concentration mostly 20 µM; stimulated with dexamethasone, 1 µM; active compounds read low. z-score, hits read low. 220,000 tested, 0.47% active. AID 1381;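 active = plate z-score of nuclear minus cytoplasmic receptor signal below a set negative limit, without overly bright fluorescence or cell loss, cut at about -3.5 in these data, passing the limit was not always enough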;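 note: z-score of nuclear minus cytoplasmic ring GR-EGFP intensity difference per well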
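medium = tetracycline-free induction medium containing charcoal-stripped FBS | also added = 1.0 µM final dexamethasone stimulus | schedule = 48 h induction, 1 h compound, 30 min dex at 37 °C | technique = fixed, Hoechst-stained cells imaged at 10x for EGFP | measure = GR-EGFP nuclear translocation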
PERK inh – blocks human PERK kinase. Q9NZJ5. CHO PERK-DD fusion, SEAP luminescence translation reporter. inhibition, % at 5.6 µM. 220,000 tested, 0.17% active. AID 1416;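 active = inhibition above the mean inhibition of all tested compounds plus 3 SD, set separately per screening campaign, cut at about 2.9% in these data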;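 note: PERK kinase domain activated by AP20187 dimerizer at 100 nM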
Autophagy mod – alters autophagy in cells. MEF GFP-LC3 puncta imaging; test concentration mostly 10 µM. 190,000 tested, 0.98% active. AID 463193. calls only at 10 µM (by protocol);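 active = percentage of spot-positive cells more than 3 SD above its plate mean, without a fluorescence outlier flag or 80% toxicity; inconclusive = no clear call, values can overlap the other calls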
TbHK1 inh – blocks Trypanosoma brucei hexokinase 1 activity | recombinant TbHK1, G6PDH-coupled NADH A340 | inhibition, % at 10 µM | 220,000 tested, 0.11% active;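 active = inhibition of 50% or more in the single-dose primary screen; inactive = inhibition below 50%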
HSV augment – HSV replication enhancement | HSV replication augmentation in cells, fold increase | maximum fold increase | 220,000 tested, 0.005% active | AID 1956; in the data active = maximum fold increase above about 1.5; inconclusive = no clear call, values can overlap the other calls; tested in PC3 cells
HKDC1 inhibitor – blocks human hexokinase HKDC1 activity; Q2TB90; recombinant HKDC1, G6PDH/diaphorase resazurin coupled fluorescence; inhibition, % at 20 µM; 340,000 tested, 0.16% active;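 active = inhibition above about 35% when tested at 20 µM, limit read from the data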
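Incubation: 90 min at room temperature in dark / Material: recombinant HKDC1 (HK5) hexokinase enzyme, produced in-house / Quantity: enzyme 5 µg/mL final / Compound: one dose of 20 µM, 1% DMSO / Reagent: glucose and ATP substrates / Buffer or medium: Tris pH 8.0 buffer with MgCl2, Tween-20, BSA, BME / Technique: resorufin fluorescence at 613 nm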
Dynein confirm – dynein cargo transport inhibition, confirmation; calls only at 20 µM; shares compounds with Dynein cargo inh; 3617.4 GR-EGFP nuclear translocation imaging, dexamethasone-induced; 1,000 tested, 69% active;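 active = inhibition of receptor movement into the nucleus at or above a set limit in both runs, with normal cell brightness and cell count; inconclusive = limit reached in only one run, brightness and count normal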;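 note: dexamethasone at 1 µM final in well for 30 min; nuclear minus cytoplasmic GR-EGFP mean intensity difference in channel 2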
Large screens that a line does not name were inactive (follow-up assays come after a bar, where shown). A selection: hits, their analogues and other compounds. The true share with any hit is near 1.2%.

COc1ccc(CNC(=O)C(c2ccncc2)N(C(=O)Cc2cccs2)c2ccccc2)cc1 (configuration not stated)	none
Cc1cccc(CN2CCN(Cc3cccc(-n4cccn4)c3)CC2CCO)n1 (configuration not stated)	Autophagy mod active
O=[N+]([O-])c1cc(S(=O)(=O)N2CCCC2)ccc1O	none
CN(C)CCCN(C(=O)CCOc1ccccc1)c1nc2c(F)cccc2s1	Dynein cargo inh -7.9 | Dynein confirm active
COc1ccc(N2C(=O)CC(Sc3nnnn3-c3ccc(F)cc3)C2=O)cc1 (configuration not stated)	none | Dynein confirm active
COc1ccc(/C=C/C(=O)CC(O)(c2ccccc2)C(F)(F)F)cc1 (configuration not stated)	Dynein cargo inh -3.8 | Dynein confirm active
CCOc1ccc(CN(C)C(=O)CCl)cc1	Dynein cargo inh -5.6 | Dynein confirm active
COc1ccccc1N1C(=O)C=C(Sc2nc(C)cc(C)n2)C1=O	Dynein cargo inh -4 (no result: Autophagy mod) | Dynein confirm active
N#C/C(=C\c1ccc(N2CCOCC2)o1)C(=O)NC1CCCCC1	none (no result: Autophagy mod, HSV augment)
CCN(CC)CCNC(=O)c1nn(-c2ccc(Cl)cc2)c2c1CCc1cc(OC)ccc1-2	none (no result: Dynein cargo inh, PERK inh, Autophagy mod, TbHK1 inh, HSV augment)
COc1ccc(C(c2c(C)[nH]n(C(N)=S)c2=O)C(C#N)C#N)cc1 (configuration not stated)	Dynein cargo inh -4.1 | Dynein confirm active
CSc1nc(C(=O)N2CCCC(Nc3ccc(C)c(C)c3)C2)cs1 (configuration not stated)	none (no result: Dynein cargo inh, PERK inh, Autophagy mod, TbHK1 inh, HSV augment)
O=C(N1CCCCC1)N1CCN(S(=O)(=O)c2ccccc2)CC1	none (no result: Dynein cargo inh, PERK inh, Autophagy mod, TbHK1 inh, HSV augment)
N=c1c(-c2nc3ccccc3[nH]2)cc(C(=O)c2cccs2)nn1-c1ccccc1	Autophagy mod active
CCNc1ccc(Br)cc(C(=O)/C=C/c2ccc(Cl)cc2Cl)c1=O	none | Dynein confirm active
COc1ccc(C=NNc2ccc([N+](=O)[O-])cc2S(=O)(=O)Nc2ccccc2C(=O)O)cc1OC	none (no result: Dynein cargo inh, PERK inh, Autophagy mod, TbHK1 inh, HSV augment)
COc1ccc(C(=O)/C=C/C(=O)N(CC(=O)NC2CCCCC2)Cc2ccccc2)c(O)c1	Dynein cargo inh -4.6 | Dynein confirm active
Cc1cc(C)c2c(=O)n(CC(=O)NCCCN3CCN(c4ccccc4F)CC3)sc2n1	Dynein cargo inh -7.9 (no result: HSV augment) | Dynein confirm active
N#C/C(=C\c1cccc([N+](=O)[O-])c1)C(=O)NCc1ccc(Cl)cc1	Dynein cargo inh -6.8 | Dynein confirm active
Cc1ccc(NC(=O)c2cc3ccccc3oc2=N)cc1	none (no result: Dynein cargo inh, PERK inh, Autophagy mod, TbHK1 inh, HSV augment)
CCc1cccc(C)c1NC(=O)CC1Oc2ccc(C)cc2NC1=O (configuration not stated)	none (no result: Dynein cargo inh, PERK inh, Autophagy mod, TbHK1 inh, HSV augment)
N#CC1(C#N)C(c2ccccc2)OC23CCCCC2C1(C#N)C(=N)O3 (configuration not stated)	Dynein cargo inh -4.2, HSV augment inconclusive | Dynein confirm active
O=C(/C=C/c1ccc(O)c([N+](=O)[O-])c1)c1ccc2ccccc2c1	none (no result: Dynein cargo inh, PERK inh, Autophagy mod, TbHK1 inh, HSV augment)
O=C(NC(=S)Nc1nc2c(s1)CSc1ccccc1-2)c1ccccc1	Dynein cargo inh -3.5 | Dynein confirm inactive
N=c1c(-c2nc3ccccc3[nH]2)cc(C(=O)c2ccco2)nn1-c1ccccc1	none
COc1ccc(NC(=O)CSc2nnnn2C2CC3C=CC2C3)cc1 (configuration not stated)	none (no result: Dynein cargo inh, PERK inh, Autophagy mod, TbHK1 inh, HSV augment)
CC(=O)OCCN(C)c1cc(SC(C)C)c2nonc2c1[N+](=O)[O-]	Dynein cargo inh -4.7 | Dynein confirm active
CC(=O)N1C=Cc2c(c(C)c3c([nH]c4ccccc43)c2C)C1	none (no result: Autophagy mod, HKDC1 inhibitor)
N#CC1=C(N)N(c2ccccc2)C(c2cccc([N+](=O)[O-])c2)C1(C#N)C#N (configuration not stated)	Dynein cargo inh -3.7 | Dynein confirm active
O=C(Cc1cccs1)Nc1nc(-c2ccc(F)cc2F)cs1	Dynein cargo inh -3.5 | Dynein confirm inactive
COc1ccc(/C=C/C(=O)c2cc(Br)ccc2OC(=O)c2ccco2)cc1OC	Dynein cargo inh -3.7 | Dynein confirm active
O=C(O)CC(CN1C(=O)c2ccccc2C1=O)c1ccccc1 (configuration not stated)	none (no result: Dynein cargo inh, PERK inh, Autophagy mod, TbHK1 inh, HSV augment)
C=CCSc1nc2ccccc2n1C(=O)/C=C/c1cc(OC)c(OC)c(OC)c1	Dynein cargo inh -6 (no result: HSV augment) | Dynein confirm active
CN(C)CCCN(C(=O)CCc1ccccc1)c1nc2c(F)cccc2s1	none
COC(=O)C/C=C/[C@@H](C)[C@@H](/C=N/OCC[C@@H]1C=C[C@H](OC(C)=O)[C@@H](COC(C)=O)O1)NS(=O)(=O)c1ccc(C)cc1	Autophagy mod active (no result: HSV augment, HKDC1 inhibitor)
CCN(CC)CCCNC(=O)c1ccc2c(Cl)c3c(nc2c1)CCCC3	Dynein cargo inh -3.9 | Dynein confirm active
COC/C=C/C1=CC2=CC(=O)C(C)(OC(=O)c3cnc4ccccc4n3)C(=O)C2=CN1Cc1ccc(OC)cc1 (configuration not stated)	Dynein cargo inh -5.2 (no result: PERK inh, Autophagy mod) | Dynein confirm active
CCC(C)N1CC(=O)N2C(c3ccc(OC)cc3OC)c3[nH]c4ccccc4c3C[C@H]2C1=O (some centres not stated)	none (no result: Dynein cargo inh, PERK inh, Autophagy mod, TbHK1 inh, HSV augment)
CCN(CC)CCCNC(=O)c1ccc2c(SCC(=O)O)c3c(nc2c1)CCC3	none (no result: HKDC1 inhibitor)
O=[N+]([O-])c1ccc(C=Nc2ccc(Cl)c([N+](=O)[O-])c2)s1	Dynein cargo inh -5.6 (no result: HKDC1 inhibitor) | Dynein confirm active
CCn1nc(C)cc1C(=O)Sc1ccc(Cl)cc1Cl	none (no result: Autophagy mod)
Cc1cc(NC(=O)c2ccccc2C)n(-c2cccc(F)c2)n1	none (no result: Dynein cargo inh, PERK inh, Autophagy mod, TbHK1 inh, HSV augment)
CC(C)CN1C(=O)/C(=C/c2c(N3CCc4ccccc4C3)nc3ccccn3c2=O)SC1=S	HSV augment inconclusive (no result: Autophagy mod, HKDC1 inhibitor) | Dynein confirm inactive
Cc1ccnc(SCc2cc(=O)c(OC(=O)c3cc([N+](=O)[O-])ccc3Cl)co2)n1	Dynein cargo inh -4.7 | Dynein confirm active
Nc1c(C(=O)C2CC2)sc2nc(-c3ccccc3)cc(C(F)(F)F)c12	Autophagy mod inconclusive, HSV augment inconclusive | Dynein confirm inactive
OC(CNCCc1ccc(C(F)(F)F)cc1)COc1ccc2ccccc2c1 (configuration not stated)	Dynein cargo inh -4.8 | Dynein confirm inactive
COC(=O)c1ccc(C2C(C#N)=C(C)NC3=C2C(=O)CC(C)(C)C3)cc1 (configuration not stated)	none
CCN1C/C(=C/c2ccc(N3CCOCC3)cc2)C(=O)/C(=C/c2ccc(N3CCOCC3)cc2)C1	none (no result: HSV augment) | Dynein confirm active
CCC(=O)N(CCC(c1ccco1)C(C)C)Cc1ccccc1 (configuration not stated)	none (no result: Autophagy mod)
Cc1ccc2c(CC(=O)Nc3ccc(F)c(S(=O)(=O)N4CCOCC4)c3)coc2c1	none (no result: Dynein cargo inh, PERK inh, Autophagy mod, TbHK1 inh, HSV augment)
Cc1cc(C)cc(OCc2nc3ncc(Br)cc3[nH]2)c1	Autophagy mod active
CN(C)CCCN(C(=O)COc1ccccc1)c1nc2ccc(F)cc2s1	none
O=S1(=O)CC=C(CSC(=S)NC2CCS(=O)(=O)C2)C1 (configuration not stated)	Dynein cargo inh -4.8 | Dynein confirm active
CC(C)(C)c1cc(CSC(=S)NC2CCS(=O)(=O)C2)c(Br)c(C(C)(C)C)c1 (configuration not stated)	none

Source: PubChem BioAssay (several laboratories)
